According to ChEMBL document CHEMBL3286242, “Design, synthesis and biological evaluation of arylcinnamide hybrid derivatives as novel anticancer agents” (Eur J Med Chem, 2014):
Active and inactive are the calls of the source. The rule behind the calls is not given here.

What was measured:
[1] = Cytotoxicity against human SEM cells assessed as growth inhibition after 72 hrs by MTT assay; type: functional, cell-based
MCF7 = test: Cytotoxicity against human MCF7 cells assessed as growth inhibition after 72 hrs by MTT assay; type: functional, cell-based; conditions: MCF7, 72 h
PBMC = test: Cytotoxicity against human PHA-stimulated PBMC assessed as growth inhibition after 72 hrs by MTT assay; type: functional, cell-based
[2] = Cytotoxicity against human CEM/VBL100 cells assessed as growth inhibition after 72 hrs by MTT assay; type: functional, cell-based; conditions: CEM/VBL100, 72 h
LoVo = test: Resistance ratio of IC50 for human LoVo/DX cells to IC50 for human LoVo cells; type: functional
How it was run: (§1)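 Ratio of IC50 in resistant line to IC50 in parental line (CEMVbl-100/CEM; LoVoDoxo/LoVo), each IC50 from 72 h MTT dose–response curves, ≥3 independent experiments.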

CCRF-CEM = test: Resistance ratio of IC50 for human CEM/VBL100 cells to IC50 for human CEM cells; type: functional; how it was run: as §1
HeLa [3] = test: Induction of apoptosis in human HeLa cells assessed as increase in Bax protein expression at 1 to 2.5 uM after 24 to 48 hrs by Western blotting analysis; type: functional, cell-based
HeLa [4] = test: Induction of apoptosis in human HeLa cells assessed as cell viability at 2.5 uM after 48 hrs by MTT assay in presence of reduced glutathione; type: functional, cell-based
How it was run: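 HeLa cells exposed to 2.5 μM compound for 48 h with scavengers (NAC 100 μM, GSH 1 mM or DTT 1 mM, among others); viability by MTT; means ± SEM of four independent experiments, Student's t-test.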

HeLa [5] = test: Induction of apoptosis in human HeLa cells assessed as reduction in Bcl-2 protein expression at 1 to 2.5 uM by Western blotting analysis; type: functional, cell-based; conditions: TDE = time-dependent effect
How it was run: (§2)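 HeLa cells treated at indicated concentrations and times; washed in cold PBS, lysed 30 min at 0 °C, cleared at 15 000 × g; 20 μg protein resolved on 7.5–15% gradient SDS-PAGE, blotted to PVDF, primary antibodies 2 h room temperature, peroxidase secondary 60 min, ECL detection; β-actin reprobe for loading.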

HeLa [6] = test: Induction of apoptosis in human HeLa cells assessed as caspase-3 activation after 24 to 48 hrs by Western blotting analysis; type: functional, cell-based; how it was run: as §2
HeLa [7] = test: Induction of apoptosis in human HeLa cells assessed as reduction in Bcl-2 protein expression at 1 to 2.5 uM after 48 hrs by Western blotting analysis; type: functional, cell-based; how it was run: as §2
HeLa [8] = test: Induction of apoptosis in human HeLa cells assessed as GSH depletion after 24 hrs by CMFDA staining-based flow cytometry; type: functional, cell-based
How it was run: (§3)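 HeLa cells treated 24 h with compound, alone or with 100 μM NAC; harvested and loaded with 5 μM CMFDA, 30 min at 37 °C; intracellular GSH read as CMFDA fluorescence by flow cytometry; means ± SEM.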

HeLa [9] = test: Induction of apoptosis in human HeLa cells assessed as GSH depletion at 1 to 2.5 uM after 24 hrs by CMFDA staining-based flow cytometry in presence of N-acetylcysteine; type: functional, cell-based; how it was run: as §3

Work on `C=C(Br)C(=O)Nc1ccc(/C=C/C(=O)Nc2cc(OC)c(OC)c(OC)c2)cc1` yielded an IC50 [1] of 110 nM, an IC50 (MCF7) of 3000 nM and an IC50 (PBMC) of 240 nM. The IC50 [2] was 15 nM, the “Ratio IC50” value (LoVo) was 0.6 and the “Ratio IC50” value (CCRF-CEM) was 0.6. The Activity (HeLa [3]) was “inactive”, the Activity (HeLa [4]) was “inactive” and the Activity (HeLa [5]) was “tde”. The Activity (HeLa [6]) was “Dose-dependent effect”, the Activity (HeLa [7]) was “Active” and the Activity (HeLa [8]) was “Dose-dependent effect”. For the same compound, the Activity (HeLa [9]) was “inactive”.
